Assay results reported in ChEMBL document CHEMBL6083216, “Rational design and in vitro testing of new urease inhibitors to prevent urinary catheter blockage” (RSC Med Chem, 2024).

Experiments:
[1] = Inhibition of Proteus mirabilis B4 urease activity using urea as substrate incubated for 30 mins by absorbance based assay
Summary of the method: (§1)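 Berthelot ammonia assay with whole-cell P. mirabilis B4, grown overnight in LB at 37 °C, pelleted and resuspended in PBS (0.004 mg mL−1 in phosphate buffer). Cells incubated with compound (10-fold dilutions) and 50 mM urea for 30 min at 37 °C. Phenol/nitroprusside and NaOH/hypochlorite reagents added, 30 min at 37 °C, A636 read. Activity normalised to controls; IC50 by non-linear regression; n = 6.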

[2] = system: Proteus mirabilis; assay: Potency index, ratio of acetohydroxamic acid IC50 to test compound IC50 for inhibition of Proteus mirabilis B4 urease activity using urea as substrate incubated for 30 mins by absorbance based assay; summary of the method: as §1
[3] = system: HepG2; assay: Cytotoxicity against human HepG2 cells assessed as effect on cell survival at <1.25 mM measured for 24 hrs by MTT assay; assay type: toxicity, cell-based; conditions: hepg2, 24 h, 1250 µM
Summary of the method: (§2)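 HepG2 cells in complete DMEM at 37 °C, 5% CO2, seeded at 1 × 10^4 cells per well. Compounds diluted serially from 10 mM with 1% DMSO in DMEM; 24 h exposure. MTT (1 mg mL−1) for 60 min at 37 °C, dissolved in isopropanol, absorbance read at 590 nm (reference 620 nm). % survival relative to untreated cells; three biological repeats.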

[4] = system: Proteus mirabilis; assay: Antibacterial activity against Proteus mirabilis assessed as inhibition of bacterial growth incubated for 18 hrs by absorbance based plate reader analysis; assay type: functional, organism-based
Summary of the method: (§3)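 Broth microdilution in LB: compound in sterile water with 5% (v/v) DMSO, two-fold serial dilutions; subculture at 1 × 10^6 CFU mL−1 added. 37 °C for 18 h, shaken 10 s before each OD600 reading taken at intervals. MIC read visually at 18 h and from growth curves as lowest concentration inhibiting growth. Wells with broth only and with bacteria only as controls.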

[5] = system: Escherichia coli; assay: Antibacterial activity against Escherichia coli NSM59 assessed as inhibition of bacterial growth incubated for 18 hrs by absorbance based plate reader analysis; assay type: functional, organism-based; summary of the method: as §3
[6] = system: HepG2; assay: Cytotoxicity against human HepG2 cells assessed as effect on cell survival at 10 mM measured within 24 hrs by MTT assay; assay type: toxicity, cell-based; conditions: hepg2, 24 h, 10000 µM; summary of the method: as §2
[7] = Hemolytic activity in human erythrocytes at 0.080 to 5 mM incubated for 1 hrs by absorbance based assay; assay type: toxicity, cell-based; conditions: erythrocyte, 5000 µM, dose 0.08-5 mM
Summary of the method: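 Pooled heparinised whole blood from three donors; erythrocytes washed three times in saline and diluted to 1% (v/v). Incubated with compound (5–0.08 mM, serial dilution of a 10 mM stock with 1% DMSO in PBS) for 1 h at 37 °C with rotation. Saline and 1% triton as controls. Supernatant absorbance read at 404 nm; % haemolysis relative to lysed cells.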

SMILES	IC50 [1]	Ratio IC50 [2]	Activity [3]	Activity [4]	Activity [5]	Activity [6]	Activity [7]
NC(=S)NCc1ccccc1	2.27 10^-5mol/dm3	1.61	–	–	–	–	–
S=C(NCc1cccnc1)NCc1cccnc1	1.4 10^-6mol/dm3	26.1	Non-toxic	Moderate_effect	Moderate_effect	Toxic	Non-toxic
CC(=O)NO [ACETOHYDROXAMIC ACID]	3.66 10^-5mol/dm3	–	Non-toxic	Moderate_effect	Moderate_effect	Toxic	Non-toxic
NC(=S)Nc1ccccc1 [PHENYLTHIOUREA]	9.66 10^-6mol/dm3	0.002	–	–	–	–	–
O=c1c(O)c(-c2ccc(O)c(O)c2)oc2cc(O)cc(O)c12 [QUERCETIN]	8.66 10^-7mol/dm3	0.001	–	–	–	–	–
